Screening data from PubChem.
KCNQ1 inh = inhibitors of human KCNQ1 channel, primary screen, cell-based, thallium flux, high-throughput; hit rate 1.3% among 310,000; Potassium voltage-gated channel subfamily KQT member 1 (Homo sapiens), P51787; AID 2642, 2010; B-score at 10 µM; CHO-K1 KCNQ1, FluxOR thallium flux fluorescence; active compounds read high;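 active = compounds whose thallium flux B-score, printed positive for inhibition, exceeds three library SD while starting fluorescence stays within three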;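 also: channel opened by potassium depolarization with thallium stimulus after 20 min compound exposure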
KCNK9 inh = KCNK9 potassium channel inhibitors, primary screen, HEK293 cells, thallium flux; Potassium channel subfamily K member 9 (Homo sapiens), Q9NPC2; FluxOR thallium flux fluorescence; active compounds read low; B-score at 10 µM; hit rate 1.2% among 310,000; AID 488922, 2010;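 active = ratio B-score over 3 SD below the library mean, with starting fluorescence within 5 SD of its mean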;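 also: negative B-score means less thallium flux so channel inhibition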
KCNQ1 pot = potentiators or activators of KCNQ1 channel, primary screen, cell-based, thallium flux, high-throughput; Potassium voltage-gated channel subfamily KQT member 1 (Homo sapiens), P51787; CHO-K1 KCNQ1, thallium flux FluxOR fluorescence; active compounds read high; B-score at 10 µM; hit rate 0.35% among 310,000;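 active = fluorescence ratio B-score, a plate-corrected score, at least three library SD, with initial intensity B-score within 5 SD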
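Assay system: CHO-K1 cells stably expressing KCNQ1; Medium: assay buffer with matched DMSO; Also added: K+/Tl+ depolarizing stimulus; Dosing: single dose; Timing: dye 90 min, compound 20 min, room temperature; Measured by: kinetic FluxOR thallium fluorescence, 10-s 1-Hz baseline, 110-s post-stimulus read; Read-out: peak-minus-minimum fluorescence over initial fluorescence, negative-control normalized, B-scored.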
KCNK3 inh = human KCNK3 channel inhibitors, primary screen, CHO cells, FluxOR thallium flux, B-score; Potassium channel subfamily K member 3 (Homo sapiens), O14649; FluxOR fluorescence; active compounds read low; B-score at 10 µM; hit rate 0.84% among 340,000;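 active = B-score under library mean minus 4 SD, starting fluorescence ratio at most library mean plus 5 SD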;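 also: more negative B-score means stronger inhibition of thallium flux through KCNK3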
Target sequence (O14649 whole entry, looked up): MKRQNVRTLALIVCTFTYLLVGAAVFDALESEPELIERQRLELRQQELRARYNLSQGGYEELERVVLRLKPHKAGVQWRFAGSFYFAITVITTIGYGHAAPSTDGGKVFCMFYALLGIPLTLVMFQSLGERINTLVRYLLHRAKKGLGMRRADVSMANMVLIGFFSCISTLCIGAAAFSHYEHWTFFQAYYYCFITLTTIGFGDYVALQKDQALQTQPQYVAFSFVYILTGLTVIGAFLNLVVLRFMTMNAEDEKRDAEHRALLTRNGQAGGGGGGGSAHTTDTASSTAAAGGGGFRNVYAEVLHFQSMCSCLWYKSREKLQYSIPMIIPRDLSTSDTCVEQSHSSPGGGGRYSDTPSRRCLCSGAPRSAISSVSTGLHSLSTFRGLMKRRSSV
hERG protect = hERG rescue from dofetilide block, primary screen, cell-based, CHO-hERG, FluxOR thallium flux, dofetilide IC70; Voltage-gated inwardly rectifying potassium channel KCNH2 (Homo sapiens), Q12809; dofetilide IC70 present; activation (rescue from dofetilide block), less the hit threshold, % at 10 µM; hit rate 0.51% among 310,000; AID 1511, 2009;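 active = activation above the mean of controls blocked by dofetilide plus 5 SD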;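 also: thallium influx through hERG after potassium depolarization seen as dye fluorescence rise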
Active calls of the source: *. Shown are actives, neighbours in structure and some others; about 3.1% of the full set was active somewhere.

For O=C(NCC(c1ccco1)N1CCc2ccccc2C1)C(=O)Nc1ccccc1 (stereo unspecified) the results were KCNQ1 inh inactive, KCNK9 inh inactive, KCNQ1 pot inactive, KCNK3 inh inactive and hERG protect -3.0.
Screening Cc1ccc(S(=O)(=O)N2CCC(=O)N(C(CO)Cc3ccccc3)CC2)cc1 (stereo unspecified) returned KCNQ1 inh inactive, KCNK9 inh inactive, KCNQ1 pot inactive, KCNK3 inh inactive and hERG protect -7.0.
For Nc1cccc(N2C(=O)c3cccc4c(N)ccc(c34)C2=O)c1 the results were KCNQ1 inh 11*, KCNK9 inh inactive, KCNQ1 pot inactive, KCNK3 inh inactive and hERG protect -20.3.
For CN(C1CCCCC1)S(=O)(=O)c1ccc2[nH]c(=O)oc2c1 the results were KCNQ1 inh inactive, KCNK9 inh inactive, KCNQ1 pot inactive, KCNK3 inh inactive and hERG protect -11.2.
For COc1ccc2c(c1)CCc1cnc(N)nc1-2 the results were KCNQ1 inh inactive, KCNK9 inh inactive, KCNQ1 pot inactive, KCNK3 inh inactive and hERG protect -18.8.
`CN(C)CCCOC(=O)c1ccc(Cl)cc1` gave KCNQ1 inh inactive, KCNK9 inh inactive, KCNQ1 pot inactive, KCNK3 inh inactive and hERG protect 4.8*.
For CCOC(=O)c1sc(=S)n(C)c1NC(=O)c1ccc(C(C)(C)C)cc1 the results were KCNQ1 inh 11*, KCNK9 inh inactive, KCNQ1 pot inactive, KCNK3 inh inactive and hERG protect -10.5.
Screening OCCNc1nc(Nc2ccccc2)nc2ccccc12 returned KCNQ1 inh inactive, KCNK9 inh inactive, KCNQ1 pot inactive, KCNK3 inh inactive and hERG protect -11.1.
COc1ccc(CCN(C)S(=O)(=O)c2ccc(Cl)nc2)cc1OC was read as KCNQ1 inh inactive, KCNK9 inh inactive, KCNQ1 pot inactive, KCNK3 inh inactive and hERG protect -6.3.
COc1ccc(-c2csc(NC(=S)NC(=O)c3cccs3)n2)cc1OC was read as KCNQ1 inh inactive, KCNK9 inh -7.9*, KCNQ1 pot 11*, KCNK3 inh inactive and hERG protect -0.1.
CC(Oc1ccccc1F)C(=O)NNC(=O)Cc1ccc(S(=O)(=O)N2CCOCC2)s1 (stereo unspecified) was read as KCNK3 inh inactive.
CCCCCc1cc(OC)cc2c1C(=O)OC(C)(C)O2 was read as KCNK3 inh -10.9*.
Cc1noc(C)c1COc1ccccc1C(=O)NNC(=O)c1ccccc1 was read as KCNQ1 inh inactive, KCNK9 inh inactive, KCNQ1 pot inactive, KCNK3 inh inactive and hERG protect -7.6.
`O=C(Oc1ccc2c(c1)O/C(=C\c1ccncc1)C2=O)c1cccs1` gave KCNQ1 inh inactive, KCNK9 inh inactive, KCNQ1 pot inactive, KCNK3 inh inactive and hERG protect -9.2.
`CC(=O)c1cc2c(cc1NS(=O)(=O)c1ccc3c(c1)OCCO3)OCO2` gave KCNQ1 inh inactive, KCNK9 inh inactive, KCNQ1 pot inactive, KCNK3 inh inactive and hERG protect 5.1*.
For COc1cc(C=O)ccc1OCCOc1ccccc1[N+](=O)[O-] the results were KCNQ1 inh inactive, KCNK9 inh inactive, KCNQ1 pot inactive, KCNK3 inh inactive and hERG protect -11.4.
CC(C)(C)c1ccc(NC(=O)Nc2ccc(F)cc2)cc1 was read as KCNQ1 inh inactive, KCNK9 inh inactive, KCNQ1 pot inactive, KCNK3 inh inactive and hERG protect -12.3.
Screening Cc1ccc(C(=O)COC(=O)CNC(=O)Cc2ccccc2)cc1[N+](=O)[O-] returned KCNQ1 inh inactive, KCNK9 inh inactive, KCNQ1 pot inactive, KCNK3 inh inactive and hERG protect -1.7.
For Cc1ccc(NC(=S)NC(=O)c2sc3ccccc3c2Cl)c(C(=O)O)c1 the results were KCNQ1 inh inactive, KCNK9 inh inactive, KCNQ1 pot 9* and hERG protect 8.6*.
`Cc1ccc(C(=O)NC(C#N)=C(Cl)Cl)cc1` gave KCNQ1 inh inactive, KCNK9 inh inactive, KCNQ1 pot inactive and hERG protect -8.3.
COc1ccccc1-c1cc(C(F)(F)F)nc(NCc2ccco2)n1 was read as KCNQ1 inh inactive, KCNK9 inh -7.27*, KCNQ1 pot inactive, KCNK3 inh inactive and hERG protect -21.9.
Screening CN(C)CCCNC(=O)c1ccc(-c2nc(-c3ccc(Cl)cc3)cs2)cc1 returned KCNQ1 inh inactive, KCNK9 inh -7.17*, KCNQ1 pot inactive, KCNK3 inh inactive and hERG protect -38.9.
Screening Cc1sc2nc(SCC(=O)c3cc(C)n(CC4CCCO4)c3C)n(C(C)C)c(=O)c2c1C (stereo unspecified) returned KCNQ1 inh inactive, KCNK9 inh inactive, KCNQ1 pot inactive, KCNK3 inh -8.83* and hERG protect -5.2.
For CN(C)c1ccc(N=Cc2nc(-c3ccccc3)oc2OC(=O)c2cccc(Br)c2)cc1 the results were KCNQ1 inh inactive, KCNK9 inh -6.59*, KCNQ1 pot inactive, KCNK3 inh inactive and hERG protect -7.2.
O=C(NC(=S)Nc1ccccc1N1CCOCC1)c1sc2ccccc2c1Cl was read as KCNQ1 inh inactive, KCNK9 inh inactive, KCNQ1 pot 13*, KCNK3 inh inactive and hERG protect -6.5.
`CC1C(=O)C(C)C(c2ccc(Br)cc2)NC1c1ccc(Br)cc1` (stereo unspecified) gave KCNQ1 inh 6*, KCNK9 inh inactive, KCNQ1 pot inactive, KCNK3 inh inactive and hERG protect -9.4.
OC1(Cc2cc(-c3ccccc3)no2)CCN(CCCc2ccccc2)CC1 was read as KCNQ1 inh inactive, KCNK9 inh inactive, KCNQ1 pot inactive, KCNK3 inh inactive and hERG protect -14.0.
Oc1ccc(Br)cc1-c1n[nH]c(=S)n1Cc1ccccc1 was read as KCNQ1 inh inactive, KCNK9 inh inactive, KCNQ1 pot 11*, KCNK3 inh inactive and hERG protect 5.9*.
CC(OC(=O)c1cnc(Cl)c(Cl)c1)C(=O)NCc1ccccc1 (stereo unspecified) was read as KCNK3 inh inactive.
Screening S=c1[nH]nc(-c2ccco2)n1/N=C/c1cccc(Cl)c1Cl returned KCNQ1 inh inactive, KCNK9 inh inactive, KCNQ1 pot 15*, KCNK3 inh inactive and hERG protect -0.3.
`COc1ccc(-c2c[n+]3c(n2-c2ccc(C)cc2)CCCCC3)cc1` gave KCNQ1 inh 9*, KCNK9 inh inactive, KCNQ1 pot inactive, KCNK3 inh inactive and hERG protect -21.6.
Screening O=C(N/N=C\c1ccccc1OCc1ccccc1)c1ccco1 returned KCNQ1 inh inactive, KCNK9 inh inactive, KCNQ1 pot inactive, KCNK3 inh inactive and hERG protect -9.7.
